From PubChem BioAssay
UBC13 polyUb = UBC13 polyubiquitin chain formation inhibitors, primary screen, biochemical, TR-FRET, uHTS; inhibition, % at 20 µM; 330,000 compounds, 0.47% hits; Ubiquitin-conjugating enzyme E2 N (Homo sapiens), P61088; in the data active means inhibition above about 45%, passing the limit was not always enough
Target sequence (P61088 whole entry, looked up): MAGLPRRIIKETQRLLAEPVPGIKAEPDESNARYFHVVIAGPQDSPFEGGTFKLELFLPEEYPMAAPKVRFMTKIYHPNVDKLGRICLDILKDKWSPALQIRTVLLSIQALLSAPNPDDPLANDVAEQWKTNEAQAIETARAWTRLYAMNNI
SENP6 block = SENP6 protease inhibitors, primary screen, biochemical, luminescence, uHTS; Sentrin-specific protease 6 (Homo sapiens), Q9GZR1; Recombinant SENP6 catalytic domain, aminoluciferin luminescence; inhibition, % at 10 µM; 330,000 compounds, 1.8% hits; AID 2599, 2010;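 active means inhibition above about 50% at the single tested dose, limit read from the data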;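 further: plate controls were DMSO wells with enzyme for no effect and DMSO wells lacking enzyme for full effect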
SENP8 block-1 = SENP8 protease inhibitors, primary screen, biochemical, luminescence; AID 2540, 2010; inhibition, % at 10 µM; 330,000 compounds, 1.2% hits; Sentrin-specific protease 8 (Homo sapiens), Q96LD8; purified SENP8, Z-RLRGG-aminoluciferin cleavage; in the data active means inhibition above about 50%
SENP7 block = SENP7 protease inhibitors, primary screen, biochemical, luminescence, uHTS; Sentrin-specific protease 7 (Homo sapiens), Q9BQF6; recombinant SENP7, Z-RLRGG-aminoluciferin luminescence, 40 min; inhibition, % at 5 µM; 330,000 compounds, 1.5% hits; AID 434973, 2010;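 active means inhibition above about 50% at the single test dose, limit read from the data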;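 further: plate controls were DMSO with enzyme for no effect and no enzyme buffer wells for full effect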
Target sequence (Q9BQF6 706-1050 limits assumed): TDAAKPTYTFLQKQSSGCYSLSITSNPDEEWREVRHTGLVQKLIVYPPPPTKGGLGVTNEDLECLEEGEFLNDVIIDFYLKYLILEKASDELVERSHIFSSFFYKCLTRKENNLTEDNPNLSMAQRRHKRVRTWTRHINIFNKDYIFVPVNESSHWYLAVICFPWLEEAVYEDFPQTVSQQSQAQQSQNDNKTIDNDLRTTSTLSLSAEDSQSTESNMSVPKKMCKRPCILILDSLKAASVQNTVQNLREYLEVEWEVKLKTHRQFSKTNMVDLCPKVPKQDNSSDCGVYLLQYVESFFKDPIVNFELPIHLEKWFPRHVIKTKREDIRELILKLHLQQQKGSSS
Apaf-1 inh = inhibitors of human Apaf-1 apoptosome, primary screen, biochemical, DEVD-Rh110 fluorescence, uHTS; Apoptotic protease-activating factor 1 (Homo sapiens), O14727; reconstituted apoptosome caspase-3 activity; inhibition, % at 20 µM; 330,000 compounds, 0.71% hits; active means inhibition of at least 40% at 20 µM;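 further: plate controls were DMSO wells for no effect and DEVD-CHO caspase inhibitor wells for full effect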
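Assay system – apoptosome proteins · Medium – Hepes buffer, pH 7.5 · Also added – cytochrome c with DEVD-Rh110 · Timing – 30 min compound preincubation, 50 min activation, room temperature · Detection – Rh110 fluorescence, excitation 480 nm, emission 540 nm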
SENP8 block-2 = human SENP8 protease inhibitors, primary screen, biochemical, fluorescence, Nedd8 protein substrate, uHTS. inhibition, % at 20 µM. recombinant SENP8. 360,000 compounds, 0.64% hits. Sentrin-specific protease 8 (Homo sapiens), Q96LD8. AID 602440, 2012; in the data active means inhibition mostly above about 40%, no sharp cut-off; inactive means mostly below about 27%
Apaf-1 inh conf = Apaf-1 inhibitors, single-dose retest, confirmation, biochemical, fluorescence, DEVD-Rh110, 20 µM | 1,800 compounds, 25% hits | inhibition, % at 20 µM | reconstituted apoptosome, caspase-3 DEVD-Rh110 fluorescence | shares compounds with Apaf-1 inh;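 active means mean inhibition of at least 40% at 20 µM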;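 further: plate controls were DMSO wells for no effect and DEVD-CHO caspase inhibitor control wells for full effect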
Rh110 interf inh = Rh110 fluorescence interference by putative Apaf-1 inhibitors, confirmation, artefact control for Apaf-1 inhibitor project, biochemical, 20 µM | activation (fluorescence interference), % at 20 µM | shares compounds with Apaf-1 inh | quenched caspase reaction | 1,800 tested, under 10 active | AID 504615, 2011;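 active means signal rise of 40% or more at 20 µM, treated as a fluorescence artifact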
Fluor interf inh = fluorescence interference of Apaf-1 inhibitor hits, dose response, artefact control for Apaf-1 inhibitor project; 460 tested, under 10 active; shares compounds with Apaf-1 inh; fluorescence interference counterscreen, Apaf-1 assay format; IC50, µM; call rule not given here
An asterisk follows results filed as active; / = not tested or not shown. Only some compounds are listed: those with a hit (about 3.1% of all), similar ones and a draw of the others.

SMILES | UBC13 polyUb | SENP6 block | SENP8 block-1 | SENP7 block | Apaf-1 inh | SENP8 block-2 | Apaf-1 inh conf | Rh110 interf inh | others
O=C1NC[C@H](CCCCN2C[C@H](Cc3ccccc3)N(CCC3CCCCC3)C(=O)C2=O)N(Cc2ccccc2)C1=O | / | / | / | / | / | 4 | / | /
COc1cccc(-c2nnc(SC(C(=O)c3c[nH]c4ccccc34)c3ccccc3)n2C)c1 (stereo not drawn) | -6 | 2 | -11 | -14 | 43* | 11 | 22 | 8
COc1ccc(NC(=O)C2Cc3c(-c4ccc5c(c4)OCO5)ccnc3O2)cc1 (stereo not drawn) | / | / | / | / | / | -58 | / | /
CCc1nc2ccc(C(=O)Nc3cccc(OCC(=O)N(C)C)c3)cn2c1N(C=O)Cc1ccc(OC)cc1 | / | / | / | / | / | -23 | / | /
OC(Cc1cccc(C=NN2CCOCC2)n1)(C(F)(F)F)C(F)(F)F | / | / | / | / | / | 11 | / | /
Cc1cc(C)nc(/N=c2/ssnc2Cl)c1 | -30 | 7 | 15 | 20 | 71* | -205 | 82* | 1 | Fluor interf inh=>100
O=[N+]([O-])c1cccc(S(=O)(=O)NCC2CCCO2)c1 (stereo not drawn) | -7 | -14 | -3 | -3 | 2 | 20 | / | /
COCCNC(=O)CN(c1cccc(OC)c1)S(=O)(=O)c1ccc(C)cc1 | 7 | 4 | -5 | -2 | 57* | 2 | 16 | 0
COc1ccc2noc3c2c1C(=O)c1ccccc1-3 | -245 | 87* | 80* | 57* | 78* | 105* | 44* | -58 | Fluor interf inh=59*
CC(=O)Nc1ccc2c(c1)N(C(=O)CN(C)C)c1ccccc1CC2 | -11 | 19 | 11 | 14 | 43* | 18 | 22 | 6
Cc1cc(OC(=O)c2ccccc2)n(CCC#N)n1 | 6 | 6 | -1 | 8 | 43* | 20 | 11 | -3
CC(C)NC(=O)C1(C)CCN1C(=O)c1cccc(F)c1 (stereo not drawn) | / | / | / | / | / | 18 | / | /
CC(=O)Nc1ccc(NS(=O)(=O)c2ccccc2)c2ccccc12 | -2 | -1 | -2 | 5 | 4 | 19 | / | /
COCCCN1C(=O)C(=O)/C(=C(/O)c2ccc(S(=O)(=O)N3CCCCC3)cc2)C1c1ccc(O)c(OC)c1 (stereo not drawn) | -3 | 14 | 2 | 0 | -13 | 12 | / | /
CCC(=O)N(CC)C1=C(O)c2ccccc2C(=O)C1=O | -56 | 22 | 9 | 31 | 55* | 37 | 14 | -2
CC1(C)CNc2cc(N)ccc2S1 | -28 | 6 | -6 | -6 | 50* | -74 | 70* | 8 | Fluor interf inh=>100
CC(C)NC(=O)c1cc(C2CCCCN2S(=O)(=O)c2ccccc2)on1 (stereo not drawn) | / | / | / | / | / | 12 | / | /
COc1ccccc1/C=N/Nc1cc(C)nc2ccc(C)cc12 | -6 | 2 | -16 | 3 | 22 | -298 | / | /
Cc1cnc(NC(=O)CSc2ncc(-c3ccccc3)n2Cc2ccco2)s1 | 1 | -5 | 1 | 0 | 42* | 15 | 21 | 11
CCCS(=O)(=O)NC(=O)C1(C)CCN(C(=O)c2ccc(C(=O)OC)cc2)C1 (stereo not drawn) | / | / | / | / | / | 9 | / | /
O=C1c2cccc3cccc(c23)C(=O)N1Cc1ccccc1 | 25 | -8 | -3 | -9 | 1 | -82 | / | /
Cn1c(SCC(=O)n2c3c(c4ccccc42)CCCC3)nnc1-c1ccccc1 | -11 | 8 | 4 | 6 | 43* | 4 | 35 | -10
Cc1nc2ccccc2c2nc3ccccc3n12 | 6 | 1 | 0 | 10 | -18 | -273 | / | /
COc1ccc(-c2nnc3c4ccccc4c(C)nn23)cc1 | -8 | 34 | -2 | 23 | 15 | -67 | / | /
